Assay results as given in ChEMBL document CHEMBL1145924 (J Med Chem, 2003).

These compounds were tested against Muscarinic acetylcholine receptor M3 (Cavia porcellus, UniProt Q8VH26) (assay: Antagonistic activity for carbachol induced contractions in guinea pig ileum against Muscarinic acetylcholine receptor M3 in the presence of mepyramine at a concentration of 1-3 micro M). Conditions: read-out: pA2 (converted).
Assay type: functional, tissue-based

Chain of Muscarinic acetylcholine receptor M3 (Q8VH26 whole entry): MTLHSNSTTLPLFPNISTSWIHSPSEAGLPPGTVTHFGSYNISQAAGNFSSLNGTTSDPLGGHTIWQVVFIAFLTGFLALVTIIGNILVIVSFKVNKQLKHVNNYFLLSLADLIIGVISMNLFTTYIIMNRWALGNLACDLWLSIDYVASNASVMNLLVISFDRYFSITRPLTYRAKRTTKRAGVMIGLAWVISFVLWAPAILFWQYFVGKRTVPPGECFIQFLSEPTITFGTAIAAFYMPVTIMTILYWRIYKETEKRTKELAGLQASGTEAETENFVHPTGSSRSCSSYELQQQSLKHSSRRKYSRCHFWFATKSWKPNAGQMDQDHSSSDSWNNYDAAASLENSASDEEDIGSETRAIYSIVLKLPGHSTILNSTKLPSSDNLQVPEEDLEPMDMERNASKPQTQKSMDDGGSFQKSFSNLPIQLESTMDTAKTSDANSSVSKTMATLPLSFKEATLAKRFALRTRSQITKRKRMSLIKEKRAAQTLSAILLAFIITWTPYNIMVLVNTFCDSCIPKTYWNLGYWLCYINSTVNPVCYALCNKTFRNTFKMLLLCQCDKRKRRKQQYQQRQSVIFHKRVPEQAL

Row | Compound | Kb
1 | c1ccc(C(CCc2nc(CCNCCCCCc3ccccn3)c[nH]2)c2ccccc2)cc1 | 513 nM
2 | c1ccc(C(CCc2nc(CCNCCCCCc3cccnc3)c[nH]2)c2ccccc2)cc1 | 562 nM
3 | c1ccc(C(CCc2nc(CCNCCCCc3c[nH]cn3)c[nH]2)c2ccccc2)cc1 | 417 nM
4 | c1ccc(C(CCc2nc(CCNCCCc3c[nH]cn3)c[nH]2)c2ccccc2)cc1 | 776 nM
5 | c1ccc(C(CCc2nc(CCNCCc3ccncc3)c[nH]2)c2ccccc2)cc1 | 1000 nM

Each compound was assayed against Histamine H3 receptor (Cavia porcellus, UniProt Q9JI35) (assay: Tested for Antagonistic activity at histamine H3 receptor in guinea pig ileal longitudinal muscle in the presence of mepyramine at a concentration of 1-3 micro M). Conditions: read-out: pA2 (converted).
Assay type: functional
Outline: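 Field-stimulated ileal longitudinal muscle (15 V, 0.5 ms, 0.1 Hz), 37 °C, mepyramine 1–3 μM throughout. […] Antagonists used only at concentrations not blocking M3 receptors; apparent pA2 from rightward shift.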

Chain of Histamine H3 receptor (Q9JI35 whole entry): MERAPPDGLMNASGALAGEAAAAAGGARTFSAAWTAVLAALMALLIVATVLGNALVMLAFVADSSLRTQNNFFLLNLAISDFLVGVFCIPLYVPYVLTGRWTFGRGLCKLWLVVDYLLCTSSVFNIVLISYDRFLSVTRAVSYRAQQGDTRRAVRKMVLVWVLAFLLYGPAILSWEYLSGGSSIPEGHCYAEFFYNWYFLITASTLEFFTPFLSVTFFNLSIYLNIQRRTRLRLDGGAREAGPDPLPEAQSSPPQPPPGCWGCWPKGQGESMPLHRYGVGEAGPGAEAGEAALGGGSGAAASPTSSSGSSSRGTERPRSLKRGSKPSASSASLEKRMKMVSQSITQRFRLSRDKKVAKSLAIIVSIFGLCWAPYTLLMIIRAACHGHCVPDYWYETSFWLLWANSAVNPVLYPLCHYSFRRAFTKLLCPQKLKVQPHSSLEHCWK

Row | Compound | Kb
6 | c1ccc(C(CCc2nc(CCNCCCCCc3ccccn3)c[nH]2)c2ccccc2)cc1 | > 316 nM
7 | c1ccc(C(CCc2nc(CCNCCCCCc3cccnc3)c[nH]2)c2ccccc2)cc1 | > 316 nM
8 | c1ccc(C(CCc2nc(CCNCCCCc3c[nH]cn3)c[nH]2)c2ccccc2)cc1 | 10.2 nM
9 | c1ccc(C(CCc2nc(CCNCCCc3c[nH]cn3)c[nH]2)c2ccccc2)cc1 | 123 nM
10 | c1ccc(C(CCc2nc(CCNCCc3ccncc3)c[nH]2)c2ccccc2)cc1 | > 501 nM

What follows are compounds tested against Histamine H2 receptor (Cavia porcellus) (UniProt P47747) (assay: not given). Conditions: Cardiac atrium.
Chain of Histamine H2 receptor (Cavia porcellus) (P47747 whole entry): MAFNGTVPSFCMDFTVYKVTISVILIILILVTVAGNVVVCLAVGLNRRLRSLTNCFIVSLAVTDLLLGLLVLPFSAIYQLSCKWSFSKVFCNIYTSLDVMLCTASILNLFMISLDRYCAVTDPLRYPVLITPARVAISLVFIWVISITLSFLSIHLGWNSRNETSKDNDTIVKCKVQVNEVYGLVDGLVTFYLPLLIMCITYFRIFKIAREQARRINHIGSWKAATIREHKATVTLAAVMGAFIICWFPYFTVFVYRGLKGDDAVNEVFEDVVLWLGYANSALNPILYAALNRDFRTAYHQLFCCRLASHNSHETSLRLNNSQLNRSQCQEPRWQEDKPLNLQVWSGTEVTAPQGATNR

Row | Compound | pD2
11 | c1ccc(C(CCc2nc(CCNCCCCCc3ccccn3)c[nH]2)c2ccccc2)cc1 | 5.02
12 | c1ccc(C(CCc2nc(CCNCCCCCc3cccnc3)c[nH]2)c2ccccc2)cc1 | 5.25
13 | c1ccc(C(CCc2nc(CCNCCCCc3c[nH]cn3)c[nH]2)c2ccccc2)cc1 | 4.12
14 | c1ccc(C(CCc2nc(CCNCCCc3c[nH]cn3)c[nH]2)c2ccccc2)cc1 | 3.92
15 | c1ccc(C(CCc2nc(CCNCCc3ccncc3)c[nH]2)c2ccccc2)cc1 | 4.37

Organism: Cavia porcellus
Test: Apparent pA2 value of compound at 3 nM concentration of mepyramine in guinea pig ileum
Conditions: not given

Row | Compound | Kb
16 | c1ccc(C(CCc2nc(CCNCCCCc3c[nH]cn3)c[nH]2)c2ccccc2)cc1 | 1.7 nM

Organism: Cavia porcellus
Test: Apparent pA2 value at 3 nM concentration of mepyramine in guinea pig ileum
Assay type: functional
Conditions: read-out: pA2 (converted)

Row | Compound | Kb
17 | c1ccc(C(CCc2nc(CCNCCCCCc3ccccn3)c[nH]2)c2ccccc2)cc1 | 1.82 nM
18 | c1ccc(C(CCc2nc(CCNCCCCCc3cccnc3)c[nH]2)c2ccccc2)cc1 | 1.48 nM
19 | c1ccc(C(CCc2nc(CCNCCCc3c[nH]cn3)c[nH]2)c2ccccc2)cc1 | 1.86 nM
20 | c1ccc(C(CCc2nc(CCNCCc3ccncc3)c[nH]2)c2ccccc2)cc1 | 1.48 nM

The compounds below were run against Histamine H1 receptor (Cavia porcellus) (UniProt P31389) (assay: Concentration required for agonistic activity against histamine in guinea pig ileum). Conditions: not given.
Assay type: functional, tissue-based

Chain of Histamine H1 receptor (Cavia porcellus) (P31389 whole entry): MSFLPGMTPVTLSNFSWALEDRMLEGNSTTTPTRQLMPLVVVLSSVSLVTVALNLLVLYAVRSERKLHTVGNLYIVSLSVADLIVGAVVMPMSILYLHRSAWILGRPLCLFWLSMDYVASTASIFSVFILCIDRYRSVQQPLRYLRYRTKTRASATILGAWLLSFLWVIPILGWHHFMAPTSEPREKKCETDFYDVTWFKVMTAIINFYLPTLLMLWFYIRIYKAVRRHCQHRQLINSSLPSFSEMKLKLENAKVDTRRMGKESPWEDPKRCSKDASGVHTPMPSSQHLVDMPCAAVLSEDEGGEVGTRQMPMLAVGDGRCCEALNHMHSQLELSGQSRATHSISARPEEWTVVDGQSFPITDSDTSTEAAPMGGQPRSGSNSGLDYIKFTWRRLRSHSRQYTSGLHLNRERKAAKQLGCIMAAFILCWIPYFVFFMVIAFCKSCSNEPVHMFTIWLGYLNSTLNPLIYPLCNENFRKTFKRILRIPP

Row | Compound | Concentration
21 | c1ccc(C(CCc2nc(CCNCCCCCc3ccccn3)c[nH]2)c2ccccc2)cc1 | 3 µM
22 | c1ccc(C(CCc2nc(CCNCCCCCc3cccnc3)c[nH]2)c2ccccc2)cc1 | 3 µM
23 | c1ccc(C(CCc2nc(CCNCCCCc3c[nH]cn3)c[nH]2)c2ccccc2)cc1 | 10 µM
24 | c1ccc(C(CCc2nc(CCNCCCc3c[nH]cn3)c[nH]2)c2ccccc2)cc1 | 0.1 µM
25 | c1ccc(C(CCc2nc(CCNCCc3ccncc3)c[nH]2)c2ccccc2)cc1 | 10 µM

The compounds below were run against Histamine H1 receptor (Cavia porcellus) (UniProt P31389) (assay: Maximum response (E max) against histamine H1 receptor in guinea pig ileum). Conditions: not given.
Assay type: tissue-based

Row | Compound | Emax
26 | c1ccc(C(CCc2nc(CCNCCCCCc3ccccn3)c[nH]2)c2ccccc2)cc1 | 83%
27 | c1ccc(C(CCc2nc(CCNCCCCCc3cccnc3)c[nH]2)c2ccccc2)cc1 | 84%
28 | c1ccc(C(CCc2nc(CCNCCCCc3c[nH]cn3)c[nH]2)c2ccccc2)cc1 | 86%
29 | c1ccc(C(CCc2nc(CCNCCCc3c[nH]cn3)c[nH]2)c2ccccc2)cc1 | 95%
30 | c1ccc(C(CCc2nc(CCNCCc3ccncc3)c[nH]2)c2ccccc2)cc1 | 78%

These compounds were tested against Histamine H1 receptor (Cavia porcellus) (UniProt P31389) (assay: Equilibrium dissociation constant (pKp) against histamine H1 receptor in guinea pig ileum). Conditions: not given.
Assay type: tissue-based

Row | Compound | pKp
31 | c1ccc(C(CCc2nc(CCNCCCCCc3ccccn3)c[nH]2)c2ccccc2)cc1 | 6.74
32 | c1ccc(C(CCc2nc(CCNCCCCCc3cccnc3)c[nH]2)c2ccccc2)cc1 | 6.61
33 | c1ccc(C(CCc2nc(CCNCCCCc3c[nH]cn3)c[nH]2)c2ccccc2)cc1 | 6.17
34 | c1ccc(C(CCc2nc(CCNCCCc3c[nH]cn3)c[nH]2)c2ccccc2)cc1 | 7.14
35 | c1ccc(C(CCc2nc(CCNCCc3ccncc3)c[nH]2)c2ccccc2)cc1 | 6.02

Each compound was assayed against Histamine H1 receptor (Cavia porcellus, UniProt P31389) (assay: Effective concentration against histamine H1 receptor in guinea pig ileum). Conditions: not given.
Assay type: tissue-based

Chain of Histamine H1 receptor (P31389 whole entry): as above

Row | Compound | EC50
36 | c1ccc(C(CCc2nc(CCNCCCCCc3ccccn3)c[nH]2)c2ccccc2)cc1 | 15.5 nM
37 | c1ccc(C(CCc2nc(CCNCCCCCc3cccnc3)c[nH]2)c2ccccc2)cc1 | 26.3 nM
38 | c1ccc(C(CCc2nc(CCNCCCCc3c[nH]cn3)c[nH]2)c2ccccc2)cc1 | 123 nM
39 | c1ccc(C(CCc2nc(CCNCCCc3c[nH]cn3)c[nH]2)c2ccccc2)cc1 | 13.5 nM
40 | c1ccc(C(CCc2nc(CCNCCc3ccncc3)c[nH]2)c2ccccc2)cc1 | 115 nM
